Laboratory results taken from PMC5497587 (Molecular pharmaceutics, 2017).

What was measured:
[1] = test system: inflammatory cells in bronchoalveolar lavage fluid; assay: Inflammatory cells in BALF of ova s/c BALB/c mice; type: in vivo, mouse
Outline: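 Male BALB/c mice (5–10 wk), ova-sensitised/challenged, 10 per group; dexamethasone 4 mg/kg i.p. daily for 8 days (10% DMSO/40% propylene glycol/50% PBS); test compounds 100 mg/kg b.i.d. by gavage for 5 days. BAL with 1 ml Ca/Mg-free PBS, RBC lysis, Fc block, 30 min 4 °C antibody staining. CD45+ count gives cells/ml; CCR3+/GR1+/CD4+/CD11b+ frequencies × total; mean ± SEM versus vehicle.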

[2] = test system: airway hyperresponsiveness and airway eosinophilia; details: cited from earlier work
[3] = test system: human and guinea pig smooth muscle tissue; details: cited from earlier work
[4] = cited from earlier work
[5] = test system: GABAARs expressed on splenocytes; assay: Automated patch-clamp electrophysiology for splenocytes; type: cell-based, mouse; details: splenocytes from ova s/c mice

SMILES: C[C@@H]1C[C@H]2[C@@H]3CCC4=CC(=O)C=C[C@]4(C)[C@@]3(F)[C@@H](O)C[C@]2(C)[C@@]1(O)C(=O)CO [dexamethasone]
- CD4+ T cell population in BALF ([1]; 4 mg/kg i.p. for 8 days): significantly reduced
- CD11b+ leukocyte population in BALF ([1]; i.p. 4 mg/kg daily for 8 days): as did dexamethasone treatment
- eosinophils (CCR3+) in BALF by flow cytometry ([1]; i.p. 4 mg/kg daily for 8 days): almost completely eliminated
- reduction of white blood cells in BALF ([1]; i.p. 4 mg/kg daily for 8 days, compared with compounds 1 and 2): more pronounced
- AHR in ova s/c mice ([2]; dexamethasone treated ova s/c mice): reduced AHR

SMILES: C#Cc1ccc2c(c1)C(c1ccccc1F)=N[C@H](C)c1c(C(=O)OCC)ncn1-2 [SH-053-2′F-R-CH3]
- smooth muscle relaxation ex vivo [3]: relax human and guinea pig smooth muscle tissue
- blood brain barrier crossing [4]: can cross the blood brain barrier

SMILES: C=CCc1ccc(O)c(-c2ccc(O)c(CC=C)c2)c1 [honokiol]
- AHR and lung eosinophilia ([2]; acute and chronic administration, ova s/c mouse asthma model): reduced AHR and lung eosinophilia

SMILES: NCc1cc(=O)[nH]o1 [muscimol]
- induced current change relative to current change induced by GABA [5]: around 50%
